This passage reports T/C, IC50 and Activity results from ChEMBL document CHEMBL1158959, “Antitumor agents, 119. Kansuiphorins A and B, two novel antileukemic diterpene esters from Euphorbia kansui” (J Nat Prod, 1991).

As a reminder, the IC50 is the concentration that gives 50% inhibition. Read a high IC50 as weaker potency in that assay.

In assay [1] the test system is P388. As to the kind of experiment: In vivo antileukemic activity in mouse P388 cells at 0.1 mg/kg relative to control. The format is functional. The method, boiled down: (§1)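 In vivo P-388 lymphocytic leukemia model run by standard National Cancer Institute procedures; activity is reported as T/C (%), treated relative to control.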
In assay [2] the test system is MOLT-4. As to the kind of experiment: Cytotoxicity against human MOLT4 cells. The format is functional, cell-based.
Assay [3] deals with HL-60(TB). As to the kind of experiment: Cytotoxicity against human HL-60(TB) cells. The format is functional, cell-based.
For assay [4], the system named is K562. As to the kind of experiment: Cytotoxicity against human K562 cells. The assay is classed as functional, cell-based.
Assay [5] is described as follows: Cytotoxicity against human NCI-H322 cells. The format is functional, cell-based.
The test system of assay [6] is HOP-62. Nature of the assay: Cytotoxicity against human HOP62 cells. The assay is classed as functional, cell-based.
The test system of assay [7] is SW-620. As to the kind of experiment: Cytotoxicity against human SW620 cells. The format is functional, cell-based.
Assay [8] has as its system SK-MEL-5. Nature of the assay: Cytotoxicity against human SK-MEL-5 cells. The assay is classed as functional, cell-based.
The subject of assay [9] is RPMI-7951. Nature of the assay: Cytotoxicity against human RPMI7951 cells. The assay is classed as functional, cell-based.
For assay [10], the system named is Malme-3M. As to the kind of experiment: Cytotoxicity against human MALME-3M cells. The assay is classed as functional, cell-based.
Assay [11] relates to A498. Nature of the assay: Cytotoxicity against human A498 cells. The format is functional, cell-based.
Assay [12] deals with A704. As to the kind of experiment: Cytotoxicity against human A704 cells. The assay is classed as functional, cell-based.
Assay [13] relates to SN12K1. Nature of the assay: Cytotoxicity against human SN12K1 cells. The assay is classed as functional, cell-based.
Assay [14] has as its system P388. Nature of the assay: Cytotoxicity against adriamycin-resistant mouse P388 cells. The assay is classed as functional, cell-based.
In assay [15] the test system is NCI-H522. Nature of the assay: Cytotoxicity against human NCI-H522 cells. The format is functional, cell-based.
The test system of assay [16] is H125. As to the kind of experiment: Cytotoxicity against human H125 cells. The assay is classed as functional, cell-based.
Assay [17] concerns NCI-H23. Nature of the assay: Cytotoxicity against human H23 cells. The assay is classed as functional, cell-based.
For assay [18], the system named is EKVX. As to the kind of experiment: Cytotoxicity against human EKVX cells. The format is functional, cell-based.
The test system of assay [19] is NCI-H82. Nature of the assay: Cytotoxicity against human H82 cells. The assay is classed as functional, cell-based.
Assay [20] concerns NCI-H524. Nature of the assay: Cytotoxicity against human NCI-H524 cells. The assay is classed as functional, cell-based.
The test system of assay [21] is NCI-H146. Nature of the assay: Cytotoxicity against human NCI-H146 cells. The format is functional, cell-based.
Assay [22] relates to DLD-1. Nature of the assay: Cytotoxicity against human DLD1 cells. The format is functional, cell-based.
Assay [23] has as its system HCC 2998. As to the kind of experiment: Cytotoxicity against human HCC2998 cells. The assay is classed as functional, cell-based.
For assay [24], the system named is MCF7. As to the kind of experiment: Cytotoxicity against human MCF7 cells. The assay is classed as functional, cell-based.
For assay [25], the system named is NCI/ADR-RES. Nature of the assay: Cytotoxicity against human MCF7/ADR cells. The format is functional, cell-based.
Assay [26] concerns U-251. Nature of the assay: Cytotoxicity against human U251 cells. The assay is classed as functional, cell-based.
Assay [27] relates to SNB-19. As to the kind of experiment: Cytotoxicity against human SNB19 cells. The assay is classed as functional, cell-based.
Assay [28] concerns SNB44. As to the kind of experiment: Cytotoxicity against human SNB44 cells. The format is functional, cell-based.
The test system of assay [29] is SNB-75. As to the kind of experiment: Cytotoxicity against human SNB75 cells. The assay is classed as functional, cell-based.
Assay [30] deals with SK-MEL-2. Nature of the assay: Cytotoxicity against human SK-MEL-2 cells. The format is functional, cell-based.
Assay [31] concerns OVCAR-8. As to the kind of experiment: Cytotoxicity against human OVCAR8 cells. The assay is classed as functional, cell-based.
In assay [32] the test system is OVCAR-5. Nature of the assay: Cytotoxicity against human OVCAR5 cells. The format is functional, cell-based.
Assay [33] relates to UO-31. Nature of the assay: Cytotoxicity against human UO31 cells. The assay is classed as functional, cell-based.
Assay [34] has as its system NCI-H69. Nature of the assay: Cytotoxicity against human H69 cells. The assay is classed as functional, cell-based.
Assay [35] deals with P388. As to the kind of experiment: In vivo antileukemic activity in mouse P388 cells at 0.5 mg/kg relative to control. The assay is classed as functional. The method, boiled down:
as §1

In brackets after ≈: the same amount, converted by molar mass. Activity calls are given as the source filed them. The calls are words filed in the database; no cut-off is given here. Where only a bound is given, the exact number is not on record here.

With `CCCCCCCCCCCCCCCC(=O)OCC1=C[C@@H]2C(=O)[C@]3(C=C(C)[C@H](OC(=O)C(C)C(C)C)[C@@]3(O)[C@@H]1O)[C@H](C)C[C@]1(OC(=O)CCCCCCCCCCC)[C@H]2C1(C)C` (stereo not given in full) [KANSUIPHORIN A], in assay [1], the T/C result is listed as “>=176%”. The IC50 was found to be 0.13 µg/mL (≈ 0.147 µM) in assay [2]; 0.03 µg/mL (≈ 0.034 µM) in assay [3]; 0.03 µg/mL (≈ 0.034 µM) in assay [4]; 0.33 µg/mL (≈ 0.374 µM) in assay [5]; 0.06 µg/mL (≈ 0.0679 µM) in [6]; 0.08 µg/mL (≈ 0.0906 µM) in assay [7]. For the same compound, the IC50 amounted to 0.14 µg/mL (≈ 0.158 µM) in assay [8]; 0.05 µg/mL (≈ 0.0566 µM) in assay [9]; 0.32 µg/mL (≈ 0.362 µM) in [10]; 0.02 µg/mL (≈ 0.0226 µM) in [11]; 0.03 µg/mL (≈ 0.034 µM) in [12]; 0.07 µg/mL (≈ 0.0792 µM) in assay [13]. Moreover, the outcome in assay [14], in [15], in assay [16], in assay [17], in assay [18] and in assay [19] was inactive. The outcome in [20], in [21], in assay [22], in assay [23], in [24] and in assay [25] was inactive. Moreover, the result in assay [26], in [27], in [28], in assay [29], in assay [30] and in assay [31] was inactive. Besides, the outcome in assay [32], in [33] and in [34] was inactive.

Take `CCCCCCCCCCCCCCCC(=O)OC[C@@]12O[C@@H]1[C@@H]1C(=O)[C@]3(C=C(C)[C@H](OC(=O)C(C)C(C)C)[C@@]3(O)[C@@H]2O)[C@H](C)C[C@]2(OC(=O)CCCCCCCCCCC)[C@H]1C2(C)C` (stereo not given in full) [KANSUIPHORIN B]: the T/C entry in assay [35] is given as “>=177%”.
